Laboratory results reported in ChEMBL document CHEMBL1641380, “Novel tetrahydropyrido[3,2-c]pyrroles as 5-HT(7) antagonists” (Bioorg Med Chem Lett, 2011).
The source made the active and inactive calls. The calls are words filed in the database; no cut-off is given here.

Tests used:
[1] = target: 5-hydroxytryptamine receptor 7 (Rattus norvegicus, UniProt P32305); experiment: Displacement of [3H]5-CT from rat recombinant 5HT7 receptor expressed in HEK293 cells after 60 mins; type: cell-based
Procedure, shortened: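 Membranes from HEK-293 cells stably expressing rat 5-HT7 incubated 60 min at room temperature with 1 nM [3H]5-CT and increasing test compound; rapid filtration, radioactivity counted. IC50 from nonlinear sigmoidal fits, Ki by Cheng-Prusoff. Means of three experiments in triplicate, SEM; final DMSO ≤0.4%.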

[2] = target: 5-hydroxytryptamine receptor 7 (Rattus norvegicus) (UniProt P32305); experiment: Antagonist activity at rat recombinant 5HT7 receptor expressed in HEK293 cells assessed as decrease of 5-CT-induced increase of cAMP level after 20 mins by competitive immunoassay
[3] = target: 5-hydroxytryptamine receptor 7 (Homo sapiens, UniProt P34969); experiment: Binding affinity to 5HT7 receptor
[4] = Binding affinity to adrenergic alpha1 receptor
[5] = Drug level in rat plasma at 10 mg/kg, ip after 1 hr; type: ADME, organism-based; set-up: dose 10 mg/kg, route intraperitoneal; conditions: read-out: Drug uptake
Procedure, shortened: (§1)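 Rats dosed 10 mg/kg intraperitoneally; brain and plasma compound concentrations measured 1 h after dosing.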

[6] = Drug level in rat brain at 10 mg/kg, ip after 1 hr; type: ADME, organism-based; set-up: dose 10 mg/kg, route intraperitoneal; conditions: read-out: Drug uptake; procedure, shortened: as §1
[7] = tested on: Rattus norvegicus; experiment: Inhibition of 5-CT-induced hypothermia in rat at 10 mg/kg, ip; type: functional, organism-based; set-up: dose 10 mg/kg
Procedure, shortened: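 Conscious rats given test compound intraperitoneally at 10 mg/kg; antagonism of hypothermia induced by the 5-HT7 agonist 5-CT assessed.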

Sequence of 5-hydroxytryptamine receptor 7 (Rattus norvegicus) (P32305 whole entry): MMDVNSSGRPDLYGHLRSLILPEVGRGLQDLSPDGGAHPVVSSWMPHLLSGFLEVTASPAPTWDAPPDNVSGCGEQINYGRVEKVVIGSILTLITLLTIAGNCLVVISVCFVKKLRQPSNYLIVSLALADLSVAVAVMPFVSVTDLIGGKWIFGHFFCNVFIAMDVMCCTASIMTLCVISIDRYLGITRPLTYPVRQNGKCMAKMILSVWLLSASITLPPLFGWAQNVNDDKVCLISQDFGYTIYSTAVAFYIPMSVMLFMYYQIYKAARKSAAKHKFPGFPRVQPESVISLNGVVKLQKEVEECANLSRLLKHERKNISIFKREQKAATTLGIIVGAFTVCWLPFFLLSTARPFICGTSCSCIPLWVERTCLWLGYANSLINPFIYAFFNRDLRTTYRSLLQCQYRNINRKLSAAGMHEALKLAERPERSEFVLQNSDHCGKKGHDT
Sequence of 5-hydroxytryptamine receptor 7 (Rattus norvegicus, UniProt P32305) (P32305 whole entry): as above
Sequence of 5-hydroxytryptamine receptor 7 (Homo sapiens, UniProt P34969) (P34969 whole entry): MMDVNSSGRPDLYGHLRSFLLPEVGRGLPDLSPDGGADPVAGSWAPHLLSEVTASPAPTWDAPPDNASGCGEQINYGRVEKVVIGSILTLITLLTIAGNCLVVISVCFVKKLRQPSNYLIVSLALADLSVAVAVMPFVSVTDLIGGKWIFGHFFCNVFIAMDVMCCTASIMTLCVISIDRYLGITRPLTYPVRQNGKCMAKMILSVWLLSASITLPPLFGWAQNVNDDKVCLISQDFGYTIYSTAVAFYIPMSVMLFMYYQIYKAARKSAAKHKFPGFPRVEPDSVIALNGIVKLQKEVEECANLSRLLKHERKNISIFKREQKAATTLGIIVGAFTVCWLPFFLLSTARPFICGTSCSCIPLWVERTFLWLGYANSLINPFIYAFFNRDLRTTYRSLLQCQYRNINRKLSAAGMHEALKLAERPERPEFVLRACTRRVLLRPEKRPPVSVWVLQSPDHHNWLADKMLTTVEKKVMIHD

Row | SMILES | Ki [1] [nM] | further results
1 | Oc1ccc(-c2cn(Cc3ccccc3)c3c2CNCC3)cc1 | 10000 | 
2 | Clc1ccc(-c2cn(Cc3ccccc3)c3c2CNCC3)cc1Cl | 4470 | 
3 | Clc1cccc(Cn2cc(-c3ccccc3)c3c2CCNC3)c1 | 6600 | 
4 | Clc1cccc(-c2cn(Cc3ccccc3)c3c2CNCC3)c1 | 10000 | 
5 | Clc1ccc(-c2nn(Cc3ccccc3)c3c2CNCC3)cc1 |  | Ki [3]: 14 nM
6 | CC(C)(C)c1ccc(-c2cn(Cc3ccccc3)c3c2CNCC3)cc1 | 10000 | 
7 | Clc1ccc(-c2cn(Cc3ccccc3)c3c2CNCC3)c(Cl)c1 | 2070 | 
8 | Fc1cccc(-c2cn(Cc3ccccc3)c3c2CNCC3)c1 | 2730 | 
9 | Clc1ccc(Cn2cc(-c3ccccc3)c3c2CCNC3)cc1 | 753 | 
10 | Clc1ccccc1Cn1cc(-c2ccccc2)c2c1CCNC2 | 2290 | 
11 | FC(F)(F)Oc1ccc(-c2cn(Cc3ccccc3)c3c2CNCC3)cc1 | 10000 | 

More lines, in order of falling Ki [1], values ahead:

Row | Ki [1] [nM] | SMILES | further results
12 | 533 | Clc1ccc(-c2cn(Cc3cccc(Cl)c3)c3c2CNCC3)cc1 | 
13 | 450 | O=[N+]([O-])c1ccc(-c2cn(Cc3ccccc3)c3c2CNCC3)cc1 | 
14 | 370 | CC(C)N1CCc2c(c(-c3ccc(Cl)cc3)cn2Cc2ccccc2)C1 | 
15 | 290 | COc1ccc(-c2cn(Cc3ccccc3)c3c2CNCC3)cc1 | 
16 | 250 | CCN1CCc2c(c(-c3ccc(Cl)cc3)cn2Cc2ccccc2)C1 | 
17 | 220 | c1ccc(Cn2cc(-c3ccccc3)c3c2CCNC3)cc1 | pKb [2]: 6.7
18 | 167 | FC(F)(F)c1ccc(-c2cn(Cc3ccccc3)c3c2CNCC3)cc1 | 
19 | 107 | Clc1ccc(-c2cn(Cc3ccccc3)c3c2CNCC3)cc1 | pKb [2]: 7.2
20 | 45 | Fc1ccc(-c2cn(Cc3ccccc3)c3c2CNCC3)cc1 | 
21 | 36 | CN1CCc2c(c(-c3ccc(Cl)cc3)cn2Cc2ccccc2)C1 | 
22 | 35 | Cc1ccc(-c2cn(Cc3ccccc3)c3c2CNCC3)cc1 | Activity [4]: 5 nM; concentration at 1 h [5]: 3 µM; concentration at 1 h [6]: 27 µM; pKb [2]: 7.6; Activity [7]: Active
